Paper PMC7408314 (Inorganic chemistry, 2020)

How the values were obtained:
[1] = [L] = 10 μM, [M] = 1 μM, pH = 7.4; cited from earlier work
[2] = In vitro mouse serum challenge; type: in vitro ADME; details: 37 °C, at least six half-lives of scandium-44 (24 h)
Summary of the method: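 Scandium-44-labelled complex (free chelator or its PSMA-617 conjugate, labelled at ambient temperature in 0.5 M NH₄OAc) mixed with an equal volume of mouse serum and held at 37 °C. Aliquots taken at 0.5, 4, 8 and 24 h, run on iTLC-SA in 0.4 M sodium citrate pH 4.5 beside free ⁴⁴Sc-in-serum control. Intact fraction calculated from baseline versus solvent-front peak areas.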

[3] = system: PC3-PIP (PSMA+) and PC3-Flu (PSMA−) tumor-bearing nude mice; details: 7.4 vs 74 GBq/μmol
in vivo = details: male, nude, mouse, tumor (PSMA+, PC3-PIP), intravenous, total radioactivity, tumor retention
[4] = protonated tertiary amine in the pyridyl backbone; cited from earlier work
[5] = cited from earlier work
[6] = cited from earlier work; remark: listed apart in the source
[7] = cited from earlier work; remark: listed apart in the source
[8] = target: PSMA on PC3-PIP (PSMA+) cells (Homo sapiens, UniProt Q04609); assay: Receptor saturation binding assay on prostate cancer cells; details: 2 h incubation
Sequence of PSMA on PC3-PIP (PSMA+) cells (Q04609 whole entry): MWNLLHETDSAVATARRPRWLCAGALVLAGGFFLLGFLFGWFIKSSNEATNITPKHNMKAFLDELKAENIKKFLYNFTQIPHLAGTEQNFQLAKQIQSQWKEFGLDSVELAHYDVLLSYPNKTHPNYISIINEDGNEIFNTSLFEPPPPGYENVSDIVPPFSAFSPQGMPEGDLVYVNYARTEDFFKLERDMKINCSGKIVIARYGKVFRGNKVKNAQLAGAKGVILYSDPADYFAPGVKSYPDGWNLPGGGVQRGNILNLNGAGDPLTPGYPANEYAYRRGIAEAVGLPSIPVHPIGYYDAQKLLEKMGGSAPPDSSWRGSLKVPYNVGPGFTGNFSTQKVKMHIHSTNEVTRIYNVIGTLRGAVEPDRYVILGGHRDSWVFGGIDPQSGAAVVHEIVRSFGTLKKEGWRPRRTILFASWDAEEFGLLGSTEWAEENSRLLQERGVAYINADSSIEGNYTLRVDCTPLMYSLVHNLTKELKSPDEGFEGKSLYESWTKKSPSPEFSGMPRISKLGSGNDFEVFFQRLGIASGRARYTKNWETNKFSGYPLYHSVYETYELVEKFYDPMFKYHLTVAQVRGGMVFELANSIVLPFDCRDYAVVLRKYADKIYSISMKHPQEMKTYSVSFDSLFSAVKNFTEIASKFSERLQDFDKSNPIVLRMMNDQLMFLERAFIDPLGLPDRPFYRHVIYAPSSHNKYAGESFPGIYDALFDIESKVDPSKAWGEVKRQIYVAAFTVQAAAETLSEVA

CC1(N(CC(=O)O)CC(=O)O)CN(CC(=O)O)CCN(CC(=O)O)C1 [AAZTA, 6-[bis(hydroxycarbonyl-methyl)amino]-1,4-bis-(hydroxycarbonylmethyl)-6-methylperhydro-1,4-diaze-pine]
pSc (pM), −log [M]free [1]: 24.7

O=C(O)CN1CCN(CC(=O)O)CCN(CC(=O)O)CCN(CC(=O)O)CC1 [DOTA, 1,4,7,10-tetraazacyclododecane-1,4,7,10-tetraacetic acid]
pSc (pM), −log [M]free [1]: 23.9

O=C(O)CC[C@H](NC(=O)N[C@@H](CCCCNC(=O)[C@H](Cc1ccc2ccccc2c1)NC(=O)[C@H]1CC[C@H](CNC(=O)CCCCCCOc2cc(CN(CC(=O)O)Cc3cccc(C(=O)O)n3)nc(CN(CC(=O)O)Cc3cccc(C(=O)O)n3)c2)CC1)C(=O)O)C(=O)O [[^44Sc][Sc(pypa-C7-PSMA617)], metal not drawn]
transchelation in mouse serum [2]: < 1% | effect of lower apparent molar activity on kidney accumulation [3]: brought down the kidney accumulation by more than half | tissue uptake (in vivo; after about four half-lives of scandium-44, 7.4 GBq/μmol): 14.9 ± 1.7 %ID/g | tissue uptake (in vivo; after about four half-lives of scandium-44, 74 GBq/μmol): 20 ± 0.6 %ID/g

O=C(O)CN(Cc1cccc(CN(CC(=O)O)Cc2cccc(C(=O)O)n2)n1)Cc1cccc(C(=O)O)n1 [H4pypa]
highest pKa [4]: 7.78 | complex stability pM with Lu^3+ [5]: 22.6 | complex stability pM with La^3+ [6]: 19.9 | complex stability pM with In^3+ [7]: 30.5

O=C(O)CC[C@H](NC(=O)N[C@@H](CCCCNC(=O)[C@H](Cc1ccc2ccccc2c1)NC(=O)[C@H]1CC[C@H](CNC(=O)CCCCCCOc2cc(CN(CC(=O)O)Cc3cccc(C(=O)O)n3)nc(CN(CC(=O)O)Cc3cccc(C(=O)O)n3)c2)CC1)C(=O)O)C(=O)O [H4pypa-C7-PSMA617]
Bmax [8]: 7.84 ± 0.37 fmol/mg
